In ChEMBL document CHEMBL3259533, “A new convenient synthetic method and preliminary pharmacological characterization of triazinediones as prokineticin receptor antagonists” (Eur J Med Chem, 2014):
Active and inactive are the calls of the source. No cut-off for these calls is given here.

Assays:
Mus musculus [1] = experiment: Analgesic activity in C57Bl/6 mouse assessed as changes in basal thermal sensitivity up to 120 pmol administered as intraplantar route at 48 degC after 15 to 180 mins; format: functional, organism-based
Method in brief: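 Male C57Bl/6 mice (25–30 g), trained in paw-immersion test the preceding week. Compound in saline, 20 µl intraplantar, up to 120 pmol. Hind paw dipped in 48 °C water; withdrawal latency measured three times at 15–180 min post-dose versus baseline (mean of last three pre-dose readings). Result as % change from baseline; 5 mice per dose.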

Mus musculus [2] = experiment: Analgesic activity in C57Bl/6 mouse assessed as inhibition of Bv8-induced decrease in latencies to paw withdrawal administered as intraplantar route at 48 degC after 15 to 180 mins; format: functional, organism-based
Method in brief: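 Male C57Bl/6 mice (25–30 g), trained the preceding week. Antagonist in saline, 20 µl intraplantar, 5 min before Bv8 (63 fmol i.pl. in saline). Paw withdrawal latency from 48 °C water measured in triplicate at 15–180 min; %ΔNT = 100×(NTts−NTB)/NTB. Separate group of 5 mice per dose; EC50 with 95% confidence intervals from dose–response curves.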

SMILES	Activity (Mus musculus [1])	EC50 (Mus musculus [2]) [pmol]
COc1ccc(Cn2c(=O)nc(NCCNC(=N)N)n(Cc3ccccc3)c2=O)cc1	inactive	63
COc1ccc(Cn2c(=O)nc(NCCNC(=N)N)n(Cc3ccc(F)cc3)c2=O)cc1	inactive	36
COc1ccc(Cn2c(=O)nc(NCCNC(=N)N)n(Cc3ccc(Cl)cc3)c2=O)cc1	inactive	4.4
COc1ccc(Cn2c(NCCNC(=N)N)nc(=O)n(Cc3ccc4c(c3)OCO4)c2=O)cc1	inactive	39
COc1ccc(Cn2c(=O)nc(NCCNC(=N)N)n(Cc3ccc(C(F)(F)F)cc3)c2=O)cc1	inactive	48
COc1ccc(Cn2c(NCCNC(=N)N)nc(=O)n(Cc3ccc(Br)cc3)c2=O)cc1	inactive	0.36
COc1ccc(Cn2c(NCCNC(=N)N)nc(=O)n(Cc3ccc([N+](=O)[O-])cc3)c2=O)cc1	inactive	48
COc1ccc(Cn2c(NCCNC(=N)N)nc(=O)n(Cc3ccc(C(F)(F)F)cc3)c2=O)cc1	inactive	51
Cc1ccc(Cn2c(NCCNC(=N)N)nc(=O)n(Cc3ccc(C(F)(F)F)cc3)c2=O)cc1	inactive	0.033
COc1ccc(Cn2c(=O)nc(NCCNC(=N)N)n(Cc3ccc(I)cc3)c2=O)cc1	inactive	39
COc1ccc(Cn2c(NCCNC(=N)N)nc(=O)n(Cc3ccc(Cl)cc3)c2=O)cc1	inactive	4
COc1ccc(Cn2c(NCCNC(=N)N)nc(=O)n(Cc3ccc(F)cc3)c2=O)cc1	inactive	0.31
COc1ccc(Cn2c(NCCNC(=N)N)nc(=O)n(Cc3ccc(C)cc3)c2=O)cc1	inactive	4.4
COc1ccc(Cn2c(=O)nc(NCCNC(=N)N)n(Cc3ccc(C)cc3)c2=O)cc1	inactive	4.5
COc1ccc(Cn2c(=O)nc(NCCNC(=N)N)n(Cc3ccc(Br)cc3)c2=O)cc1	inactive	4.3
COc1ccc(Cn2c(NCCNC(=N)N)nc(=O)n(Cc3ccc(I)cc3)c2=O)cc1	inactive	51
COc1ccc(Cn2c(NCCNC(=N)N)nc(=O)n(Cc3ccc(OC)cc3)c2=O)cc1	inactive	
CCc1ccc(Cn2c(=O)nc(NCCNC(=N)N)n(Cc3ccc(OC)cc3)c2=O)cc1	inactive	5.8
COc1ccc(Cn2c(=O)nc(NCCNC(=N)N)n(Cc3ccc(Cl)c(Cl)c3)c2=O)cc1	inactive	4.5
Cc1ccc(Cn2c(=O)nc(NCCNC(=N)N)n(Cc3ccc(Cl)c(Cl)c3)c2=O)cc1	inactive	5.1
